Test results reported in ChEMBL document CHEMBL1127839, “In vitro photoinduced cytotoxicity and DNA binding properties of psoralen and coumarin conjugates of netropsin analogues: DNA sequence-directed alkylation and cross-link formation” (J Med Chem, 1994).

Assays:
[1] = system: Nucleic Acid; assay: Apparent binding constant was determined by ethidium displacement assay in calf thymus; assay type: nucleic-acid assay; settings: Bos taurus
[2] = system: Panel leukemia (Carcinoma cell lines); assay: In vitro photocytotoxicity is evaluated against human chronic myeloid leukemia cells grown in culture under the dark conditions; assay type: functional, cell-based
Outline: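 Human chronic myeloid leukemia K562 cells were given a 1 h drug exposure (0.01-100 μM final, from DMSO stocks) at 37 °C in the dark, then washed, with no UV irradiation. Cells were cultured 4-5 days in the dark in 96-well plates, 8 wells per sample. MTT was added for 5 h and formazan dissolved in DMSO was read at 550 nm. IC50 was taken from the dose-response curve.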

[3] = system: Panel leukemia (Carcinoma cell lines); assay: In vitro photocytotoxicity is evaluated against human chronic myeloid leukemia cells grown in culture irradiated at 366 nM; assay type: functional, cell-based; settings: light or radiation study
Outline: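 K562 cells in RPMI 1640 with 10% FCS and 2 mM glutamine were exposed to drug at 0.01-100 μM final for 1 h at 37 °C in the dark. They were washed, then irradiated in PBS for 2 min at 366 nm (420 μW/cm², 5 cm, no filters). Cells were plated at 8 wells per sample and grown 4-5 days in the dark. Readout was MTT at 550 nm; IC50 was taken from the dose-response curve.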

[4] = system: Nucleic Acid; assay: Apparent binding constant was determined by ethidium displacement assay in coliphage T4 DNA; assay type: nucleic-acid assay
[5] = system: Nucleic Acid; assay: Apparent binding constant was determined by ethidium displacement assay in poly (dG-dC); assay type: nucleic-acid assay
[6] = system: Nucleic Acid; assay: Apparent binding constant was determined by ethidium displacement assay in pol (dA-dT); assay type: nucleic-acid assay
[7] = Dose to produce photoinduced DNA cross-link formation on isolated DNA
[8] = Dose to produce […] on isolated DNA; no DNA cross-links

| Compound | Binding constant [1] [M⁻¹] | Binding constant [4] [M⁻¹] | Binding constant [5] [M⁻¹] | Binding constant [6] [M⁻¹] | XL50 [7] [µM] | XL50 [8] | IC50 [2] [µM] | IC50 [3] [µM] |
| --- | --- | --- | --- | --- | --- | --- | --- | --- |
| COc1c2occc2cc2ccc(=O)oc12 [METHOXSALEN] | 48000 | 14000 | 25000 | 17000 | 18 |  | > 100 | 100 |
| CN(C)CCNC(=O)c1cc(NC(=O)c2cc(NC(=O)CCCCOc3c4occc4cc4ccc(=O)oc34)cn2C)cn1C | 550000 | 660000 | 90000 | 290000 | 0.005 |  | > 100 | 0.3 |
| CN(C)CCNC(=O)c1nc(NC(=O)c2nc(NC(=O)CCCCOc3c4occc4cc4ccc(=O)oc34)cn2C)cn1C | 40000 | 270000 | 210000 | 90000 | 1.6 |  | 55 | 4.5 |

Further lines, with some results ahead:

| Binding constant [1] [M⁻¹] | Binding constant [4] [M⁻¹] | Binding constant [5] [M⁻¹] | Binding constant [6] [M⁻¹] | XL50 [7] [µM] | XL50 [8] | Compound | IC50 [2] [µM] | IC50 [3] [µM] |
| --- | --- | --- | --- | --- | --- | --- | --- | --- |
| 100000 | 100000 | 140000 | 110000 |  | No DNA crosslinks | CN(C)CCNC(=O)c1nc(NC(=O)c2nc(NC(=O)CCCCOc3ccc4ccc(=O)oc4c3)cn2C)cn1C | > 100 | 40 |
| 170000 | 120000 | 110000 | 3.5e+06 |  | No DNA crosslinks | CN(C)CCNC(=O)c1cc(NC(=O)c2cc(NC(=O)CCCCOc3ccc4ccc(=O)oc4c3)cn2C)cn1C | > 100 | 75 |
| 770000 | 650000 | 200000 | 3.48e+07 |  |  | Cn1cc(NC(=O)c2cc(NC(=O)c3cc(NC=O)cn3C)cn2C)cc1C(=O)NCCC(=N)N |  |  |
